Reference: ChEMBL document CHEMBL4480404, “Discovery of Lipophilic Bisphosphonates That Target Bacterial Cell Wall and Quinone Biosynthesis” (J Med Chem, 2019)
In brackets after ≈: the same amount, converted by molar mass.

Legend:
Candida albicans = assay: microbe, parasite or virus in culture; assay type: functional; conditions: CAI-4, 12 h, read-out: ED50 (the source's name)
[1] = Growth inhibition of HEK293 cells after 24 hrs by MTT assay; assay type: cell-based; conditions: human, read-out: ED50
In short: (§1)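 HEK293 cells in DMEM (4.5 g/L glucose) with 10% FBS and 1% penicillin-streptomycin, seeded at 10⁵ cells/mL. Inhibitor from 10 mM stock diluted threefold across 10 wells; 37 °C for 24 or 96 h.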

[2] = Lipophilicity, log D of the compound at pH 7.4; assay type: physicochemical; conditions: buffer
Bacillus anthracis = assay: Antibacterial activity against Bacillus anthracis Sterne after 12 hrs; assay type: functional; conditions: read-out: ED50 (the source's name)
Bacillus subtilis [3] = assay: Antibacterial activity against Bacillus subtilis (Ehrenberg) Cohn ATCC 6051 in absence of fetal bovine serum after 12 hrs; assay type: functional; conditions: (Ehrenberg) Cohn ATCC 6051, 12 h, read-out: ED50 (the source's name)
In short: (§2)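 Log-phase B. subtilis diluted 500-fold into LB containing 0%, 4% or 10% fetal bovine serum. Inhibitor threefold serially diluted across 12 wells from a 100 µM–1 mM start; incubated 12 h at 37 °C with 200 rpm shaking; growth inhibition by OD600.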

Staphylococcus aureus = assay: Antibacterial activity against Staphylococcus aureus Newman after 12 hrs; assay type: functional; conditions: read-out: ED50 (the source's name)
In short: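 Log-phase S. aureus culture in tryptic soy broth (OD600 ~0.3, then diluted 500-fold). Inhibitors two-fold serially diluted across 12 wells from a 100 µM–1 mM start; 37 °C, 200 rpm, 12 h; OD600 read for growth inhibition.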

Bacillus subtilis [4] = assay: Antibacterial activity against Bacillus subtilis (Ehrenberg) Cohn ATCC 6051 in presence of 10% fetal bovine serum after 12 hrs; assay type: functional; conditions: (Ehrenberg) Cohn ATCC 6051, 12 h, read-out: ED50 (the source's name)
In short: as §2

Bacillus subtilis [5] = assay: Antibacterial activity against Bacillus subtilis (Ehrenberg) Cohn ATCC 6051 after 12 hrs; assay type: functional; conditions: (Ehrenberg) Cohn ATCC 6051, 12 h, read-out: ED50 (the source's name)
In short: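 Log-phase LB culture (grown to OD600 ~0.3, then diluted 500-fold) exposed to two-fold serial dilutions of inhibitor starting at 100 µM–1 mM across 12 wells; 37 °C, 200 rpm shaking, 12 h. OD600 read and ED50 fitted; duplicate or triplicate.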

[6] = tested on: Mycolicibacterium smegmatis; assay: Antibacterial activity against Mycobacterium smegmatis MC2 155 ATCC 700084 after 48 hrs; assay type: functional; conditions: MC2 155 ATCC 700084, 48 h, read-out: ED50 (the source's name)
In short: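 Culture grown 36–48 h, diluted 1000-fold in Middlebrook 7H9 with 10% ADC, 0.5% glycerol, 0.05% Tween 80; inhibitors started at 100 µM–1 mM, threefold serial dilution across 10 wells; 37 °C, 200 rpm, 48 h; OD600 read-out.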

[7] = Inhibition of Escherichia coli OPPS using IPP as substrate
[8] = target: T1, Farnesyl pyrophosphate synthase (Homo sapiens, UniProt P14324); assay: Inhibition of human FPPS using IPP and GPP as substrate
T1 sequence (P14324 whole entry): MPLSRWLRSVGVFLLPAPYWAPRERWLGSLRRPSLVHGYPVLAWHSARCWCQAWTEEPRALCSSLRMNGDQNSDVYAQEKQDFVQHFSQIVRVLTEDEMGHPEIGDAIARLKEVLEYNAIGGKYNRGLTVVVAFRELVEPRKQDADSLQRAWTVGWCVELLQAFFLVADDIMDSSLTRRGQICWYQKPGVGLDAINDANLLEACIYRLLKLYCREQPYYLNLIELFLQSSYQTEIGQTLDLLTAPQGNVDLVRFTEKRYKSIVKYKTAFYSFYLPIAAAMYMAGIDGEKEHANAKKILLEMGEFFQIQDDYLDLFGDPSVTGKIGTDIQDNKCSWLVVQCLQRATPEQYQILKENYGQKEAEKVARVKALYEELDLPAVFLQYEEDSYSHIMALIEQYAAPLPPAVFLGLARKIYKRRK
In short: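 Expressed HsFPPS at 0.15 μM with 50 μM IPP and 50 μM GPP, 25°C, in 20 mM HEPES pH 7.5, 150 mM NaCl, 500 μM MgCl2. Enzyme preincubated 30 min at room temperature with serially diluted compound. Continuous MESG/PNP phosphate-release read-out, with pyrophosphatase added. At least 3 runs on different days; pooled data fitted by nonlinear regression for IC50.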

[9] = Growth inhibition of HEK293 cells after 96 hrs by MTT assay; assay type: cell-based; conditions: human, read-out: ED50
In short: as §1

CCCCCCCCCCCCCCOc1cccc(O)c1C(=O)O
EC50 (Candida albicans): > 50 µg/mL

CC(C)CCCC(C)CCNc1ccc[n+](CC(P(=O)([O-])O)P(=O)(O)O)c1 (stereo not given)
GI50 at 24 h [1]: 440 µM

CC(C)CCCC(C)CCSc1ccc[n+](CC(P(=O)([O-])O)P(=O)(O)O)c1 (stereo not given)
logD [2]: -5.09
GI50 at 24 h [1]: 510 µM

CC(C)CCCC(C)c1cnc(NCC(P(=O)(O)O)P(=O)(O)O)s1 (stereo not given)
logD ([2]; read-out: logD): -2.96

O=P([O-])(O)C(Cn1cc[n+](CCCc2ccc(F)c(F)c2)c1)P(=O)(O)O (stereo not given)
EC50 (Candida albicans): 2 µg/mL (≈ 4.88 µM)
EC50 (Bacillus anthracis): > 100 µg/mL
EC50 (Bacillus subtilis [3]): 26 µg/mL (≈ 63.4 µM)
EC50 (Staphylococcus aureus): 30 µg/mL (≈ 73.1 µM)
EC50 (Bacillus subtilis [4]): 38 µg/mL
EC50 (Bacillus subtilis [5]): > 100 µg/mL
GI50 at 24 h [1]: 600 µM

O=P([O-])(O)C(C[n+]1ccc(-c2ccc3oc4ccccc4c3c2)cc1)P(=O)(O)O (stereo not given)
EC50 (Candida albicans): > 50 µg/mL

CCCCCCCCOc1cccc(C(=O)Nc2ccc(F)cc2C(=O)O)c1
EC50 [6]: 3 to 8 µg/mL (≈ 7.74 to 20.6 µM)
EC50 (Candida albicans): > 50 µg/mL
EC50 (Bacillus anthracis): 3 to 8 µg/mL (≈ 7.74 to 20.6 µM)
EC50 (Staphylococcus aureus): 3 to 8 µg/mL (≈ 7.74 to 20.6 µM)
EC50 (Bacillus subtilis [5]): 3 to 8 µg/mL (≈ 7.74 to 20.6 µM)

CCCCCCCCCCOc1ccc[n+](CC(P(=O)([O-])O)P(=O)(O)O)c1 (stereo not given)
EC50 (Candida albicans): > 50 µg/mL
IC50 [7]: 0.006 to 0.02 µM

O=P(O)(O)C(O)(Cc1cccc(-c2cccc3c2oc2ccccc23)c1)P(=O)(O)O
EC50 (Candida albicans): > 50 µg/mL

CC(C)CCCC(C)CCOc1cc[n+](CC(P(=O)([O-])O)P(=O)(O)O)cc1 (stereo not given)
IC50 [8]: 100 µM
EC50 (Bacillus subtilis [3]): 5.7 µg/mL (≈ 13.5 µM)
GI50 at 96 h [9]: 800 µM
logD [2]: -5.82
EC50 (Bacillus subtilis [4]): 28 µg/mL
GI50 at 24 h [1]: ≥ 1000 µM

CC(C)CCCC(C)CCCc1ccc[n+](CC(P(=O)([O-])O)P(=O)(O)O)c1 (stereo not given)
EC50 (Bacillus subtilis [3]): 2.4 µg/mL (≈ 5.7 µM)
logD [2]: -4.71
EC50 (Bacillus subtilis [4]): 1.7 µg/mL
GI50 at 24 h [1]: 460 µM

CC(C)CCCC(C)CCOc1cccc(NCC(P(=O)(O)O)P(=O)(O)O)n1 (stereo not given)
logD ([2]; read-out: logD): -2.24

CC(C)CCCC(C)CCOc1ccc[n+](CC(O)(P(=O)([O-])O)P(=O)(O)O)c1 (stereo not given)
GI50 at 24 h [1]: 1100 µM

CC(C)CCCC(C)CCCc1cc[n+](CC(P(=O)([O-])O)P(=O)(O)O)cc1 (stereo not given)
EC50 (Bacillus subtilis [3]): 2.3 µg/mL (≈ 5.46 µM)
GI50 at 96 h [9]: > 1000 µM
logD [2]: -4.71
EC50 (Bacillus subtilis [4]): 78 µg/mL
GI50 at 24 h [1]: 700 µM

CC(C)CCCC(C)CCSc1cc[n+](CC(P(=O)([O-])O)P(=O)(O)O)cc1 (stereo not given)
logD [2]: -5.08
GI50 at 24 h [1]: 1000 µM
